Several values for one entry are separate records, joined by “and”; a condition that tells them apart may be missing. Equal values may be shown once.
Legend:
HEK-293T = test: Multiplex assay against HEK293T; assay type: toxicity, cell-based; settings: human
Method in brief: (§1)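 Live cells were stained at seeding with Hoechst33342, BioTracker Green Microtubule Cytoskeleton Dye, MitoTracker Red and Annexin V Alexa Fluor 680, then imaged on a CQ1 microscope at 37°C and 5% CO2 after compound addition. CellPathfinder machine-learning gating split cells into Hoechst high-intensity objects or normal cells. Normal cells were split into healthy, pyknosed or fragmented nuclei, and pyknosed cells into mitotic or apoptotic. Tubulin, mitochondrial-mass and membrane-permeability phenotypes are per cents of healthy-nucleus cells.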

Fibroblast = test: Multiplex assay against human fibroblast; assay type: toxicity, cell-based; method in brief: as §1
[1] = 24 h, 1 µM, compound concentration 1 uM
[2] = 24 h, 10 µM, compound concentration 10 uM
[3] = 48 h, 1 µM, compound concentration 1 uM
[4] = 48 h, 10 µM, compound concentration 10 uM
[5] = 12 h, 1 µM, compound concentration 1 uM
[6] = 12 h, 10 µM, compound concentration 10 uM

For Cc1onc(-c2ccccc2Cl)c1C(=O)N(C)c1ccc(Cl)cc1, the “Total Cell Count” value (HEK-293T; [1]) was 523 and 383, the “Population Apoptotic (%)” value (HEK-293T; [2]) was 45% and 29% and the “Population Fragmented Nuclei (%)” value (HEK-293T; [2]) was 8% and 7%. For the same molecule, the “Population Healthy Nuclei (%)” value (HEK-293T; [2]) was 79% and 82%, the “Population Hoechst High Intensity Objects (%)” value (HEK-293T; [2]) was 5% and 3% and the “Population Membrane Permeable-Phenotype (%)” value (HEK-293T; [2]) was 1% and 0%. For the same molecule, the “Population Mitochondria Different-Phenotype (%)” value (HEK-293T; [2]) was 32% and 47%, the “Population Mitotic Cells (%)” value (HEK-293T; [2]) was 54% and 70% and the “Population Normal (%)” value (HEK-293T; [2]) was 94% and 96%. The “Population Pyknosed Nuclei (%)” value (HEK-293T; [2]) was 12% and 9%, the “Population Tubulin-Different-Phenotype (%)” value (HEK-293T; [2]) was 20% and the “Total Cell Count” value (HEK-293T; [2]) was 478 and 413. For the same molecule, the “Population Apoptotic (%)” value (HEK-293T; [3]) was 21% and 31%, the “Population Fragmented Nuclei (%)” value (HEK-293T; [3]) was 14% and 11% and the “Population Healthy Nuclei (%)” value (HEK-293T; [3]) was 79% and 82%. The “Population Hoechst High Intensity Objects (%)” value (HEK-293T; [3]) was 2%, the “Population Membrane Permeable-Phenotype (%)” value (HEK-293T; [3]) was 0% and 1% and the “Population Mitochondria Different-Phenotype (%)” value (HEK-293T; [3]) was 11% and 23%. The “Population Mitotic Cells (%)” value (HEK-293T; [3]) was 78% and 68%, the “Population Normal (%)” value (HEK-293T; [3]) was 97% and the “Population Pyknosed Nuclei (%)” value (HEK-293T; [3]) was 6% and 5%. The “Population Tubulin-Different-Phenotype (%)” value (HEK-293T; [3]) was 9% and 12%, the “Total Cell Count” value (HEK-293T; [3]) was 932 and 620 and the “Population Apoptotic (%)” value (HEK-293T; [4]) was 33% and 20%. The “Population Fragmented Nuclei (%)” value (HEK-293T; [4]) was 14% and 12%, the “Population Healthy Nuclei (%)” value (HEK-293T; [4]) was 76% and 81% and the “Population Hoechst High Intensity Objects (%)” value (HEK-293T; [4]) was 3%. The “Population Membrane Permeable-Phenotype (%)” value (HEK-293T; [4]) was 1% and 0%, the “Population Mitochondria Different-Phenotype (%)” value (HEK-293T; [4]) was 16% and 25% and the “Population Mitotic Cells (%)” value (HEK-293T; [4]) was 66% and 79%. The “Population Normal (%)” value (HEK-293T; [4]) was 96%, the “Population Pyknosed Nuclei (%)” value (HEK-293T; [4]) was 8% and 6% and the “Population Tubulin-Different-Phenotype (%)” value (HEK-293T; [4]) was 15% and 16%. The “Total Cell Count” value (HEK-293T; [4]) was 755 and 652, the “Population Apoptotic (%)” value (Fibroblast; [5]) was 60% and 35% and the “Population Fragmented Nuclei (%)” value (Fibroblast; [5]) was 17% and 22%. The “Population Healthy Nuclei (%)” value (Fibroblast; [5]) was 68% and 50%, the “Population Hoechst High Intensity Objects (%)” value (Fibroblast; [5]) was 7% and 9% and the “Population Membrane Permeable-Phenotype (%)” value (Fibroblast; [5]) was 0% and 6%. For the same molecule, the “Population Mitochondria Different-Phenotype (%)” value (Fibroblast; [5]) was 7% and 8%, the “Population Mitotic Cells (%)” value (Fibroblast; [5]) was 39% and 65% and the “Population Normal (%)” value (Fibroblast; [5]) was 92% and 90%. For the same molecule, the “Population Pyknosed Nuclei (%)” value (Fibroblast; [5]) was 13% and 27%, the “Population Tubulin-Different-Phenotype (%)” value (Fibroblast; [5]) was 23% and 63% and the “Total Cell Count” value (Fibroblast; [5]) was 178 and 161. The “Population Apoptotic (%)” value (Fibroblast; [6]) was 36% and 37%, the “Population Fragmented Nuclei (%)” value (Fibroblast; [6]) was 16% and 24% and the “Population Healthy Nuclei (%)” value (Fibroblast; [6]) was 70% and 48%. The “Population Hoechst High Intensity Objects (%)” value (Fibroblast; [6]) was 2% and 3%, the “Population Membrane Permeable-Phenotype (%)” value (Fibroblast; [6]) was 2% and 5% and the “Population Mitochondria Different-Phenotype (%)” value (Fibroblast; [6]) was 6% and 11%. For the same molecule, the “Population Mitotic Cells (%)” value (Fibroblast; [6]) was 63% and 62%, the “Population Normal (%)” value (Fibroblast; [6]) was 97% and 96% and the “Population Pyknosed Nuclei (%)” value (Fibroblast; [6]) was 13% and 27%. The “Population Tubulin-Different-Phenotype (%)” value (Fibroblast; [6]) was 29% and 64%, the “Total Cell Count” value (Fibroblast; [6]) was 144 and 151 and the “Population Apoptotic (%)” value (Fibroblast; [1]) was 44% and 39%. The “Population Fragmented Nuclei (%)” value (Fibroblast; [1]) was 18% and 22%, the “Population Healthy Nuclei (%)” value (Fibroblast; [1]) was 65% and 54% and the “Population Hoechst High Intensity Objects (%)” value (Fibroblast; [1]) was 7% and 12%. The “Population Membrane Permeable-Phenotype (%)” value (Fibroblast; [1]) was 0% and 8%, the “Population Mitochondria Different-Phenotype (%)” value (Fibroblast; [1]) was 1% and 4% and the “Population Mitotic Cells (%)” value (Fibroblast; [1]) was 55% and 60%. The “Population Normal (%)” value (Fibroblast; [1]) was 92% and 87%, the “Population Pyknosed Nuclei (%)” value (Fibroblast; [1]) was 16% and 23% and the “Total Cell Count” value (Fibroblast; [1]) was 178 and 182. The “Population Apoptotic (%)” value (Fibroblast; [2]) was 20% and 54%, the “Population Fragmented Nuclei (%)” value (Fibroblast; [2]) was 16% and 21% and the “Population Healthy Nuclei (%)” value (Fibroblast; [2]) was 76% and 55%. The “Population Hoechst High Intensity Objects (%)” value (Fibroblast; [2]) was 2% and 4%, the “Population Membrane Permeable-Phenotype (%)” value (Fibroblast; [2]) was 1% and 6% and the “Population Mitochondria Different-Phenotype (%)” value (Fibroblast; [2]) was 4% and 6%. The “Population Mitotic Cells (%)” value (Fibroblast; [2]) was 80% and 45%, the “Population Normal (%)” value (Fibroblast; [2]) was 97% and 95% and the “Population Tubulin-Different-Phenotype (%)” value (Fibroblast; [2]) was 32% and 59%. The “Total Cell Count” value (Fibroblast; [2]) was 134 and 149, the “Population Apoptotic (%)” value (Fibroblast; [3]) was 76% and 48% and the “Population Fragmented Nuclei (%)” value (Fibroblast; [3]) was 26% and 28%. For the same molecule, the “Population Healthy Nuclei (%)” value (Fibroblast; [3]) was 62% and 54%, the “Population Hoechst High Intensity Objects (%)” value (Fibroblast; [3]) was 9% and 11% and the “Population Membrane Permeable-Phenotype (%)” value (Fibroblast; [3]) was 0% and 10%. The “Population Mitochondria Different-Phenotype (%)” value (Fibroblast; [3]) was 1% and 6%, the “Population Mitotic Cells (%)” value (Fibroblast; [3]) was 23% and 51% and the “Population Normal (%)” value (Fibroblast; [3]) was 90% and 88%. The “Population Pyknosed Nuclei (%)” value (Fibroblast; [3]) was 10% and 17%, the “Population Tubulin-Different-Phenotype (%)” value (Fibroblast; [3]) was 22% and 51% and the “Total Cell Count” value (Fibroblast; [3]) was 185 and 188. For the same molecule, the “Population Apoptotic (%)” value (Fibroblast; [4]) was 44% and 65%, the “Population Fragmented Nuclei (%)” value (Fibroblast; [4]) was 25% and 31% and the “Population Healthy Nuclei (%)” value (Fibroblast; [4]) was 68% and 55%. For the same molecule, the “Population Hoechst High Intensity Objects (%)” value (Fibroblast; [4]) was 4% and 1%, the “Population Membrane Permeable-Phenotype (%)” value (Fibroblast; [4]) was 0% and 8% and the “Population Mitochondria Different-Phenotype (%)” value (Fibroblast; [4]) was 3% and 6%. The “Population Mitotic Cells (%)” value (Fibroblast; [4]) was 55% and 35%, the “Population Normal (%)” value (Fibroblast; [4]) was 95% and 98% and the “Population Pyknosed Nuclei (%)” value (Fibroblast; [4]) was 6% and 12%. For the same molecule, the “Population Tubulin-Different-Phenotype (%)” value (Fibroblast; [4]) was 34% and 53% and the “Total Cell Count” value (Fibroblast; [4]) was 141 and 166.

From ChEMBL document CHEMBL5724801, “EUbOPEN Chemogenomics Library - Multiplex” (2024)
